Data on 21 molecules can be found in ChEMBL document CHEMBL5230163, “Design, synthesis and antibacterial evaluation of a novel class of tetrahydrobenzothiophene derivatives” (2023).

≈ marks a conversion by molar mass, not a printed value. Calls of active or inactive are those of the source. No cut-off for these calls is given here.

Experiment [1] has as its system Pseudomonas aeruginosa. The experiment can be described thus: Antibacterial activity against Pseudomonas aeruginosa ATCC 27853 assessed as inhibition of bacterial growth by standard broth microdilution method. In kind it is functional. The procedure, abridged:
(§1)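 Broth microdilution in 96-well plates. Overnight culture (5 μl) moved into 5 ml fresh medium and grown to log phase, then diluted to 2 × 10^6 CFU ml−1. Each well received 100 μl cell suspension plus 100 μl of compound at various concentrations (200 μl final). Read-out was MIC. Run three times.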

Experiment [2] concerns Escherichia coli. The experiment can be described thus: Antibacterial activity against Escherichia coli ATCC 25922 assessed as inhibition of bacterial growth by standard broth microdilution method. The format is functional. The procedure, abridged:
as §1
For orientation: Broth dilution looks for growth in wells or tubes with falling amounts of substance.

For experiment [3], the system named is Salmonella. The experiment can be described thus: Antibacterial activity against Salmonella ATCC 12022 assessed as inhibition of bacterial growth by standard broth microdilution method. The format is functional. The procedure, abridged: as §1
Experiment [4] deals with Staphylococcus aureus. The experiment is described as follows: Antibacterial activity against Staphylococcus aureus ATCC 25923 assessed as inhibition of bacterial growth by standard broth microdilution method. In kind it is functional. The procedure, abridged: as §1
For experiment [5], the system named is Pseudomonas aeruginosa. The experiment can be described thus: Antibacterial activity against Pseudomonas aeruginosa ATCC 27853 assessed as reduction in living bacterial cell counts at 1X to 4XMIC measured within 2 hrs by time-kill assay. The format is functional, organism-based.
The test system of experiment [6] is Salmonella. The experiment can be described thus: Antibacterial activity against Salmonella ATCC 12022 assessed as inhibition of bacterial growth at 0.5XMIC measured for 24 hrs by time-kill assay. The format is functional, organism-based.
Experiment [7] relates to Pseudomonas aeruginosa. The experiment is described as follows: Antibacterial activity against Pseudomonas aeruginosa ATCC 27853 assessed as inhibition of bacterial growth at 0.5XMIC measured for 24 hrs by time-kill assay. In kind it is functional, organism-based.
For experiment [8], the system named is Salmonella. The experiment can be described thus: Bacteriostatic activity against Salmonella ATCC 12022 at 1X to 4XMIC measured after 2 to 24 hrs by time-kill assay. In kind it is functional, organism-based. As to conditions: time 2-24 hrs.
Experiment [9] deals with Salmonella. The experiment is described as follows: Antibacterial activity against Salmonella ATCC 12022 assessed as reduction in living bacterial cell counts at 1X to 4XMIC measured within 2 hrs by time-kill assay. In kind it is functional, organism-based.
Experiment [10] has as its system Pseudomonas aeruginosa. The experiment can be described thus: Bacteriostatic activity against Pseudomonas aeruginosa ATCC 27853 at 1X to 4XMIC measured after 2 to 24 hrs by time-kill assay. The format is functional, organism-based. As to conditions: time 2-24 hrs.

As usually defined, the MIC is the lowest concentration found to suppress growth. As for `Cc1c(C(=O)Nc2sc3c(c2C(=O)O)CCC(C)C3)cccc1[N+](=O)[O-]` (stereo unspecified), the minimum inhibitory concentration (MIC) in experiment [1] worked out at 1.31 µM (≈ 0.49 µg/mL); in [2], 0.64 µM (≈ 0.24 µg/mL); in experiment [3], 1.31 µM (≈ 0.49 µg/mL); in [4], 83.6 µM (≈ 31.3 µg/mL).
Take `CCC1CCc2c(sc(NC(=O)c3cc([N+](=O)[O-])cc([N+](=O)[O-])c3)c2C(=O)O)C1` (stereo unspecified): the MIC in experiment [1] is 1.49 µM (≈ 0.625 µg/mL); in experiment [2] it was 1.49 µM (≈ 0.625 µg/mL); in [3], 1.49 µM (≈ 0.625 µg/mL); in [4], 2.98 µM (≈ 1.25 µg/mL).
Regarding `CC1CCc2c(sc(NC(=O)c3ccccc3I)c2C(=O)O)C1` (stereo unspecified), the result in experiment [5], in [8], in experiment [9] and in experiment [10] was Active. The outcome in experiment [6] and in [7] was inactive. Moreover, the MIC came out at 1 µM (≈ 0.441 µg/mL) in experiment [1], 1.11 µM (≈ 0.49 µg/mL) in [2], 0.54 µM (≈ 0.238 µg/mL) in experiment [3] and 1.11 µM (≈ 0.49 µg/mL) in experiment [4].
Take `CCC1CCc2c(sc(NC(=O)c3ccc(C)cc3C)c2C(=O)O)C1` (stereo unspecified): the MIC in [1] worked out at 1.75 µM (≈ 0.626 µg/mL); in experiment [2] it was 3.5 µM (≈ 1.25 µg/mL); in experiment [3] it was 1.75 µM (≈ 0.626 µg/mL); in experiment [4] it was 3.5 µM (≈ 1.25 µg/mL).
`Cc1ccc(C(=O)Nc2sc3c(c2C(=O)O)CCC(C)C3)c(C)c1` (stereo unspecified): the MIC in experiment [1] is 1.43 µM (≈ 0.491 µg/mL); in experiment [2], 5.69 µM (≈ 1.95 µg/mL); in experiment [3], 1.43 µM (≈ 0.491 µg/mL); in [4], 1.43 µM (≈ 0.491 µg/mL).
Take `CC1CCc2c(sc(NC(=O)c3cc(Cl)ccc3F)c2C(=O)O)C1` (stereo unspecified): the MIC is 1 µM (≈ 0.368 µg/mL) in [1], 1.33 µM (≈ 0.489 µg/mL) in [2], 1.33 µM (≈ 0.489 µg/mL) in [3] and 2.66 µM (≈ 0.978 µg/mL) in experiment [4].
In the case of `CC1CCc2c(sc(NC(=O)c3ccc(F)cc3)c2C(=O)O)C1` (stereo unspecified), the MIC is 0.72 µM (≈ 0.24 µg/mL) in experiment [1], 1.47 µM (≈ 0.49 µg/mL) in experiment [2], 1.47 µM (≈ 0.49 µg/mL) in experiment [3] and 1.47 µM (≈ 0.49 µg/mL) in experiment [4].
Turning to `O=C(O)c1cn(C2CC2)c2cc(N3CCNCC3)c(F)cc2c1=O` [CIPROFLOXACIN], the figures for the minimal inhibitory concentration (MIC) in [1], in experiment [2] and in experiment [3] were 10.1 µM (≈ 3.35 µg/mL), 1.27 µM (≈ 0.421 µg/mL) and 2.54 µM (≈ 0.842 µg/mL), respectively.
For `COc1ccc(C(=O)Nc2sc3c(c2C(=O)O)CCC(C)C3)cc1` (stereo unspecified), the MIC in experiment [1] was 45.3 µM (≈ 15.6 µg/mL); in experiment [2], 1.42 µM (≈ 0.49 µg/mL); in experiment [3], 90.6 µM (≈ 31.3 µg/mL); in experiment [4], 1.42 µM (≈ 0.49 µg/mL).
In the case of GENTAMICIN, in [4], the minimum inhibitory concentration (MIC) was determined as 1.27 µM.
Turning to `CCC1CCc2c(sc(NC(=O)c3cccc([N+](=O)[O-])c3F)c2C(=O)O)C1` (stereo unspecified), the minimal inhibitory concentration (MIC) was found to be 0.61 µM (≈ 0.239 µg/mL) in experiment [1], 19.9 µM (≈ 7.82 µg/mL) in [2], 19.9 µM (≈ 7.82 µg/mL) in experiment [3] and 1.25 µM (≈ 0.491 µg/mL) in [4].
With `CC1CCc2c(sc(NC(=O)c3ccc(F)cc3F)c2C(=O)O)C1` (stereo unspecified), the MIC is 11.1 µM (≈ 3.9 µg/mL) in experiment [1], 22.2 µM (≈ 7.82 µg/mL) in experiment [2], 11.1 µM (≈ 3.9 µg/mL) in [3] and 1.4 µM (≈ 0.492 µg/mL) in experiment [4].
As for `CC1CCc2c(sc(NC(=O)c3c(F)cccc3F)c2C(=O)O)C1` (stereo unspecified), the minimal inhibitory concentration (MIC) was 1.4 µM (≈ 0.492 µg/mL) in experiment [1], 11.1 µM (≈ 3.9 µg/mL) in experiment [2], 1.4 µM (≈ 0.492 µg/mL) in experiment [3] and 1.4 µM (≈ 0.492 µg/mL) in [4].
`CCC1CCc2c(sc(NC(=O)c3ccc(F)cc3)c2C(=O)O)C1` (stereo unspecified): the MIC in experiment [1] stood at 7.19 µM (≈ 2.5 µg/mL); in [2], 1.8 µM (≈ 0.625 µg/mL); in experiment [3], 7.19 µM (≈ 2.5 µg/mL); in [4] it was 1.8 µM (≈ 0.625 µg/mL).
As for `CCC1CCc2c(sc(NC(=O)c3ccc([N+](=O)[O-])cc3)c2C(=O)O)C1` (stereo unspecified), the MIC in experiment [1] is 1.67 µM (≈ 0.625 µg/mL); in [2], 6.68 µM (≈ 2.5 µg/mL); in [3], 1.67 µM (≈ 0.625 µg/mL); in experiment [4] it was 6.68 µM (≈ 2.5 µg/mL).
Turning to `CCC1CCc2c(sc(NC(=O)c3ccc(Cl)cc3)c2C(=O)O)C1` (stereo unspecified), the minimal inhibitory concentration (MIC) in [1] was found to be 3.44 µM (≈ 1.25 µg/mL); in experiment [2] it was 3.44 µM (≈ 1.25 µg/mL); in [3], 1.72 µM (≈ 0.626 µg/mL); in experiment [4] it was 3.44 µM (≈ 1.25 µg/mL).
As for `CCC1CCc2c(sc(NC(=O)c3ccccc3)c2C(=O)O)C1` (stereo unspecified), the minimal inhibitory concentration (MIC) in experiment [1] amounted to 0.73 µM (≈ 0.24 µg/mL); in [2], 1.49 µM (≈ 0.491 µg/mL); in experiment [3] it was 0.73 µM (≈ 0.24 µg/mL); in [4] it was 11.8 µM (≈ 3.9 µg/mL).
For `O=C(Nc1sc2c(c1C(=O)O)CCCC2)c1ccc(Cl)cc1`, the MIC in [1], in [2], in [3] and in experiment [4] was 1.46 µM (≈ 0.49 µg/mL) each time.
On to `CCC1CCc2c(sc(NC(=O)c3ccccc3Cl)c2C(=O)O)C1` (stereo unspecified), for which the MIC in experiment [1], in [2], in experiment [3] and in experiment [4] was 1.72 µM (≈ 0.626 µg/mL) each time.
Regarding `CCC1CCc2c(sc(NC(=O)c3ccc(F)cc3F)c2C(=O)O)C1` (stereo unspecified), the minimum inhibitory concentration (MIC) in experiment [1] is 1.71 µM (≈ 0.625 µg/mL); in experiment [2], 1.71 µM (≈ 0.625 µg/mL); in experiment [3], 1.71 µM (≈ 0.625 µg/mL); in experiment [4], 3.42 µM (≈ 1.25 µg/mL).
In the case of `CC1CCc2c(sc(NC(=O)c3ccccc3)c2C(=O)O)C1` (stereo unspecified), the MIC in experiment [1] was determined as 1.56 µM (≈ 0.492 µg/mL); in experiment [2], 1.56 µM (≈ 0.492 µg/mL); in experiment [3] it was 1.56 µM (≈ 0.492 µg/mL); in [4], 99.2 µM (≈ 31.3 µg/mL).
